# Source: ChEMBL document CHEMBL1141355, “Triterpene, antioxidant, and antimicrobial compounds from Melissa officinalis” (J Nat Prod, 2007)
# Tests used:
# Type in all cases: functional
# [1] = Antioxidant activity assessed as DPPH reducing activity
# Procedure, shortened: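 DPPH radical (0.025 g/L in MeOH, prepared daily) mixed with sample in MeOH, maximum concentration 200 µg/mL; vehicle control. Absorbance read at 515 nm after 10 min. Remaining DPPH calculated from a calibration curve. α-Tocopherol served as positive control. Run in triplicate; EC50 obtained by the Litchfield and Wilcoxon method.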
# Escherichia coli = assay: Antibacterial activity against Escherichia coli ATCC 8739 after 24 hrs by broth microdilution assay
# Procedure, shortened: (§1)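 Broth microdilution in Triptone, in duplicate, per NCCLS. Samples dissolved in DMSO, then diluted in Triptone; final concentrations 2 to 0.0078 mg/mL for the pure compound and 16 to 0.031 mg/mL for extracts. Inoculum 10^5 CFU/mL. Incubation 24 h at 37 °C, read visually from below. MIC taken as the lowest concentration inhibiting growth. Controls: growth without sample, and DMSO blank.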
# Bacillus spizizenii = assay: Antibacterial activity against Bacillus subtilis subsp. […] after 24 hrs by broth microdilution assay
# Procedure, shortened: (§2)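 ATCC strain in 96-well broth microdilution, run in duplicate following NCCLS guidance. Samples were dissolved in DMSO, then diluted in Triptone as serial dilutions: final 16 to 0.031 mg/mL for extracts, 2 to 0.0078 mg/mL for the pure compound. Inoculum suspension was 10^5 CFU/mL. Growth-control and DMSO blank wells were included. Plates were incubated 24 h at 37 °C. MIC is the lowest concentration inhibiting visible growth.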
# [2] = test system: Staphylococcus epidermidis; assay: Antibacterial activity against Staphylococcus epidermidis ATCC 12228 after 24 hrs by broth microdilution assay; procedure, shortened: as §1
# Candida albicans = assay: Antifungal activity against Candida albicans ATCC 10231 after 24 hrs by broth microdilution assay; procedure, shortened: as §2
# Aspergillus niger = assay: Antifungal activity against Aspergillus niger ATCC 16404 after 24 hrs by broth microdilution assay; details: ATCC 16404, 24 h; procedure, shortened: as §1
# Staphylococcus aureus = assay: Antibacterial activity against Staphylococcus aureus ATCC 6538 after 24 hrs by broth microdilution assay; procedure, shortened: as §1
# Pseudomonas aeruginosa = assay: Antibacterial activity against Pseudomonas aeruginosa ATCC 9027 after 24 hrs by broth microdilution assay; procedure, shortened: as §1
compound,measurement,setting,value
Cc1c(C)c2c(c(C)c1O)CC[C@@](C)(CCC[C@H](C)CCC[C@H](C)CCCC(C)C)O2 [ALPHA-TOCOPHEROL],EC50,[1],10.1 µg/mL
O=C(/C=C/c1ccc(O)c(O)c1)O[C@H](Cc1ccc(O)c(O)c1)C(=O)O [ROSMARINIC ACID],MIC,"Escherichia coli; ATCC 8739, 24 h",> 2000 µg/mL
same,MBC,"Bacillus spizizenii; ATCC 6633, 24 h, in the assay text read “ATCC 6633” for “ATCC 9027”",120 µg/mL
same,MIC,"[2]; ATCC 12228, 24 h",120 µg/mL
same,MBC,"[2]; ATCC 12228, 48 h, in the assay text read “48 hrs” for “24 hrs”",120 µg/mL
same,MIC,"Candida albicans; ATCC 10231, 24 h",> 2000 µg/mL
same,EC50,[1],3.1 µg/mL
same,MIC,Aspergillus niger,> 2000 µg/mL
same,MIC,"Staphylococcus aureus; ATCC 6538, 24 h",120 µg/mL
same,MBC,"Staphylococcus aureus; ATCC 6538, 48 h, in the assay text read “48 hrs” for “24 hrs”",120 µg/mL
same,MIC,"Pseudomonas aeruginosa; ATCC 9027, 24 h",> 2000 µg/mL
GENTAMICIN,MIC,Escherichia coli,4 µg/mL
same,MIC,Bacillus spizizenii,1 µg/mL
same,MIC,[2],1 µg/mL
same,MIC,Staphylococcus aureus,1 µg/mL
same,MIC,Pseudomonas aeruginosa,4 µg/mL
NYSTATIN,MIC,Candida albicans,1 µg/mL
